Experiments:
[1] = biological target: Cyclin-dependent kinase 1/cyclin B1 (Homo sapiens) (UniProt P06493+P14635); experiment: Inhibition of human CDK1/cyclin B assessed as residual activity at 1 uM relative to control; type: protein-complex assay
[2] = biological target: T1, Serine/threonine-protein kinase ULK2 (Homo sapiens) (UniProt Q8IYT8); experiment: Inhibition of human ULK2 assessed as residual activity at 1 uM relative to control
T1 sequence (whole entry): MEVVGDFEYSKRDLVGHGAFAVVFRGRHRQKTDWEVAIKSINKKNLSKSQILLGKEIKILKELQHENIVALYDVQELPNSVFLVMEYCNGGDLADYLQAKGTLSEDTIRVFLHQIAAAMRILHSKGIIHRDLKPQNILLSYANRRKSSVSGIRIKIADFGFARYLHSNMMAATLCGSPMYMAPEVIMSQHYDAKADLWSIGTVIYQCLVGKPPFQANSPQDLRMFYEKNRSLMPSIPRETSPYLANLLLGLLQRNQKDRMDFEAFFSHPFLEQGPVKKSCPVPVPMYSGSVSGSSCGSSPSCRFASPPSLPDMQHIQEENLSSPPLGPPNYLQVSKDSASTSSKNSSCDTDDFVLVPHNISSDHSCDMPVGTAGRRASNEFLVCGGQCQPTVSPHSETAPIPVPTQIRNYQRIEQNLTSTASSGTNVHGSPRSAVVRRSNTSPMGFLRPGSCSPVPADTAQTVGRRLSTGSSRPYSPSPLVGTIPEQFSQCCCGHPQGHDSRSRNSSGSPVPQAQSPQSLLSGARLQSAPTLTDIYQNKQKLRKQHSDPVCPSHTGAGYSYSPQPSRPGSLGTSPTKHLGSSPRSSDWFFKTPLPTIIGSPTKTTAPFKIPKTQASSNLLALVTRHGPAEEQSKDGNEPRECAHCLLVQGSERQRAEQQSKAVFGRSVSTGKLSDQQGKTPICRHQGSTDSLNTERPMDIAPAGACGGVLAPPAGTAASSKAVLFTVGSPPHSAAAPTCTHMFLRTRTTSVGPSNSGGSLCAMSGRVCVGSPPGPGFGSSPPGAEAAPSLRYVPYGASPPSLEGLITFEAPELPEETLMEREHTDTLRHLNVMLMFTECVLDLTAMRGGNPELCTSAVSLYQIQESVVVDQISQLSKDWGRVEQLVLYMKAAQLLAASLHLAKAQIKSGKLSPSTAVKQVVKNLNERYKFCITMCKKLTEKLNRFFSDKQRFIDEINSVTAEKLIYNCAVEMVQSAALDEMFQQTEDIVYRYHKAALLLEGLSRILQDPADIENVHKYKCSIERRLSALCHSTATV

[3] = biological target: Ribosomal protein S6 kinase alpha-5 (Homo sapiens) (UniProt O75582); experiment: Inhibition of human MSK1 assessed as residual activity at 1 uM relative to control
[4] = biological target: Tyrosine-protein kinase Yes (Homo sapiens) (UniProt P07947); experiment: Inhibition of human YES assessed as residual activity at 1 uM relative to control
[5] = biological target: Serine/threonine-protein kinase PLK1 (Homo sapiens) (UniProt P53350); experiment: Inhibition of human PLK1 assessed as residual activity at 1 uM relative to control
[6] = biological target: Insulin receptor (Homo sapiens) (UniProt P06213); experiment: Inhibition of human activated IR assessed as residual activity at 1 uM relative to control
[7] = biological target: T2, Inhibitor of nuclear factor kappa-B kinase subunit epsilon (Homo sapiens, UniProt Q14164); experiment: Inhibition of IKK-epsilon (unknown origin) using 5FAM-AKELDQGSLCTpSFVGTLQ-NH2 as substrate by microfluidic mobility shift assay
T2 sequence (Q14164 whole entry): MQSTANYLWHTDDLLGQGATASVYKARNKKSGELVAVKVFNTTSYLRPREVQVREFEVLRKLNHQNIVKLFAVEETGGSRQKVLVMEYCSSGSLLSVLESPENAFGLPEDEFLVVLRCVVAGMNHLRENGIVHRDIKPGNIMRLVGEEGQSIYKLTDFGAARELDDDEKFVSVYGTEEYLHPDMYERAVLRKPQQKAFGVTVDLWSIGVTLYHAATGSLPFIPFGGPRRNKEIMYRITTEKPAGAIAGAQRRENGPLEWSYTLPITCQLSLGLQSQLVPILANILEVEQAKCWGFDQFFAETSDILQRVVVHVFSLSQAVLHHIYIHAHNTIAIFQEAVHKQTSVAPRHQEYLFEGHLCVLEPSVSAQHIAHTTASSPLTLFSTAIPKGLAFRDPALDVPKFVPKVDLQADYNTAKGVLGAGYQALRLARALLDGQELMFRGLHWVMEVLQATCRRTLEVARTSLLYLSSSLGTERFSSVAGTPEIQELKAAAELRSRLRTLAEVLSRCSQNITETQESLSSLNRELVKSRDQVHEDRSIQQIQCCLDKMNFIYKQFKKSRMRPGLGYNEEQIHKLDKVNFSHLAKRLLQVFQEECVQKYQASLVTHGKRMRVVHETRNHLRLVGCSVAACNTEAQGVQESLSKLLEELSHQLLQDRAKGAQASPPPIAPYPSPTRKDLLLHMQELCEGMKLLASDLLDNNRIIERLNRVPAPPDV
How it was run: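 Recombinant IKK-ε (4 nM) in HEPES buffer with 1.5 µM 5FAM-labelled peptide substrate, ATP at its K_M, and 10 mM MgCl2. The 10-point titration used half-log serial dilutions. Reactions ran at room temperature for a set time, were quenched with EDTA-containing HEPES, and were read by microfluidic mobility shift. Percent inhibition came from the ratio of phosphorylated to total peptide.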

[8] = biological target: Mitogen-activated protein kinase kinase kinase 9 (Homo sapiens) (UniProt P80192); experiment: Inhibition of human MLK1 assessed as residual activity at 1 uM relative to control
[9] = biological target: Proto-oncogene tyrosine-protein kinase ROS (Homo sapiens) (UniProt P08922); experiment: Inhibition of human ROS assessed as residual activity at 1 uM relative to control
[10] = biological target: Glycogen synthase kinase-3 beta (Homo sapiens) (UniProt P49841); experiment: Inhibition of human GSK3beta assessed as residual activity at 1 uM relative to control
[11] = biological target: Serine/threonine-protein kinase MARK2 (Homo sapiens) (UniProt Q7KZI7); experiment: Inhibition of human PAR-1Balpha assessed as residual activity at 1 uM relative to control
[12] = biological target: RAC-alpha serine/threonine-protein kinase (Homo sapiens) (UniProt P31749); experiment: Inhibition of human PKBalpha assessed as residual activity at 1 uM relative to control
Sequence of RAC-alpha serine/threonine-protein kinase (Homo sapiens) (P31749 whole entry): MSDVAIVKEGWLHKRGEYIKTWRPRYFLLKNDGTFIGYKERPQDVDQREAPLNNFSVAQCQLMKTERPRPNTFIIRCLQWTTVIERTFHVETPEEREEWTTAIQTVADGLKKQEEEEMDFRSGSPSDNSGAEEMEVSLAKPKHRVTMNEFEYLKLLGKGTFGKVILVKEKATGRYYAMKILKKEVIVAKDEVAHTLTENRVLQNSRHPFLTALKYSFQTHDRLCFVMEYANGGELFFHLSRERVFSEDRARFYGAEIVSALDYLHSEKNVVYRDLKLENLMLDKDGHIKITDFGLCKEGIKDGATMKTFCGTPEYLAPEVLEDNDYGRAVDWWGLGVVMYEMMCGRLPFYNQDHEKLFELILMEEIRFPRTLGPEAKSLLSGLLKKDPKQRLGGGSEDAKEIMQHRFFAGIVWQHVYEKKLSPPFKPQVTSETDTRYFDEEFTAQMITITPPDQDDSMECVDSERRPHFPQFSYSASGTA

Sequence of Serine/threonine-protein kinase MARK2 (Homo sapiens) (Q7KZI7 whole entry): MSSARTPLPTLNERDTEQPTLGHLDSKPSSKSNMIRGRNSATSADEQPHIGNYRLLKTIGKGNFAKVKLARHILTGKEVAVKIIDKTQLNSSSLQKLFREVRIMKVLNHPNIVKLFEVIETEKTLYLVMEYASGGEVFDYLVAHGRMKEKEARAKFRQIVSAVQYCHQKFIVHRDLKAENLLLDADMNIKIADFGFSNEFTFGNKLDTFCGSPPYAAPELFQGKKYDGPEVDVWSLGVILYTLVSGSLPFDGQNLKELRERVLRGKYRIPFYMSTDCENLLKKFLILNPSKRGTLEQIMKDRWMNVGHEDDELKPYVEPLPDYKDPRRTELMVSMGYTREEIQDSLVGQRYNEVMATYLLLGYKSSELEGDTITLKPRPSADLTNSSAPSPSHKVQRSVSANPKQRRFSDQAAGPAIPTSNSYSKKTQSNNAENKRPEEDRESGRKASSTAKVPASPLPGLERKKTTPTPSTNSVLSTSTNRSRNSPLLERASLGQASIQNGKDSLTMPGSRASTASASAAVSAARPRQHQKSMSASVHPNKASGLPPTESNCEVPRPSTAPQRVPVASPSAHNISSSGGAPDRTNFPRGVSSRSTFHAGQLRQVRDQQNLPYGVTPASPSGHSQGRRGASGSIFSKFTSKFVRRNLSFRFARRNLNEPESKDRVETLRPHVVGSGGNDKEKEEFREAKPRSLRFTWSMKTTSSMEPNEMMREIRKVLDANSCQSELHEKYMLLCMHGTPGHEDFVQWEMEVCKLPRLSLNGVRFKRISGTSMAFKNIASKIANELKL
Sequence of Mitogen-activated protein kinase kinase kinase 9 (Homo sapiens) (P80192 whole entry, looked up): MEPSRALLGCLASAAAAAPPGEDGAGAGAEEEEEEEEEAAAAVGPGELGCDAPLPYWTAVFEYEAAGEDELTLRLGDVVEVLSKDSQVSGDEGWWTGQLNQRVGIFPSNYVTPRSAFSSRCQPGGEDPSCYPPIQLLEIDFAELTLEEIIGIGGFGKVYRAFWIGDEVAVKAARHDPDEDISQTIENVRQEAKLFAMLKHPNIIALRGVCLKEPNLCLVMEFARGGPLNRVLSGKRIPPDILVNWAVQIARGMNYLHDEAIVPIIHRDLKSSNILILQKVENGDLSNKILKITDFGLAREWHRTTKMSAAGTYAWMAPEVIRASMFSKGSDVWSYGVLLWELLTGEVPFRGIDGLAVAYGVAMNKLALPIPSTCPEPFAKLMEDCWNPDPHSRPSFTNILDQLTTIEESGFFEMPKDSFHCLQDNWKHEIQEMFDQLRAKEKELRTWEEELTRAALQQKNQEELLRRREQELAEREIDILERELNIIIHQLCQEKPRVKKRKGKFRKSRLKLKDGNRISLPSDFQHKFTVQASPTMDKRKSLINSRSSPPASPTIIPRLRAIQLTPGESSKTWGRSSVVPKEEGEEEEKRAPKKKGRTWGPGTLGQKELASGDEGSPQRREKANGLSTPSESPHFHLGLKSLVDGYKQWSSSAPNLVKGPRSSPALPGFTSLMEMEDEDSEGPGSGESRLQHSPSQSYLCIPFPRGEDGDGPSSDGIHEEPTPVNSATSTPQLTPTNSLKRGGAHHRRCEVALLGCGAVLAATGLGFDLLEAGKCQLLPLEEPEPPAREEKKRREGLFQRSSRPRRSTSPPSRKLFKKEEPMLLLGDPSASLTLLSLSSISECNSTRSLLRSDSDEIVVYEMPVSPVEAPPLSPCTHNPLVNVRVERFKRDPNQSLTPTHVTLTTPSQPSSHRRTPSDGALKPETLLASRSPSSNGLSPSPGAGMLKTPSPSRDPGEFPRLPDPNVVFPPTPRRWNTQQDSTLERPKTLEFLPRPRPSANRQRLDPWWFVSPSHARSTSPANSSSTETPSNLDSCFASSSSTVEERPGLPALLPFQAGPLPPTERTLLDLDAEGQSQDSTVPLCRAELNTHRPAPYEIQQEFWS
Sequence of Tyrosine-protein kinase Yes (Homo sapiens) (P07947 2-543 limits assumed): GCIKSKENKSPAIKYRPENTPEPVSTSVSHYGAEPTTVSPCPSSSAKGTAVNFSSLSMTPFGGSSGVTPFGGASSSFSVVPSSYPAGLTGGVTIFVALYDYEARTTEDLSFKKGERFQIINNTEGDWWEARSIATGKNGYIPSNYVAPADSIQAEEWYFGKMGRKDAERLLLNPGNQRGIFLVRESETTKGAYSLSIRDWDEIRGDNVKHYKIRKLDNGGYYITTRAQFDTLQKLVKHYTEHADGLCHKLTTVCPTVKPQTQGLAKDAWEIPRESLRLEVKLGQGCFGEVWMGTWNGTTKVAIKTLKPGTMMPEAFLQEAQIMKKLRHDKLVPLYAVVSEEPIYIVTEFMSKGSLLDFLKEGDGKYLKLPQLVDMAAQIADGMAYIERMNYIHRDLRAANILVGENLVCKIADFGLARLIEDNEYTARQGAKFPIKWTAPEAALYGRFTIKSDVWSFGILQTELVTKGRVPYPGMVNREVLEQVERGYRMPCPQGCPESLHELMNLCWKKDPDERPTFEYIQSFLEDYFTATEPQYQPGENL
Sequence of Serine/threonine-protein kinase PLK1 (Homo sapiens) (P53350 whole entry): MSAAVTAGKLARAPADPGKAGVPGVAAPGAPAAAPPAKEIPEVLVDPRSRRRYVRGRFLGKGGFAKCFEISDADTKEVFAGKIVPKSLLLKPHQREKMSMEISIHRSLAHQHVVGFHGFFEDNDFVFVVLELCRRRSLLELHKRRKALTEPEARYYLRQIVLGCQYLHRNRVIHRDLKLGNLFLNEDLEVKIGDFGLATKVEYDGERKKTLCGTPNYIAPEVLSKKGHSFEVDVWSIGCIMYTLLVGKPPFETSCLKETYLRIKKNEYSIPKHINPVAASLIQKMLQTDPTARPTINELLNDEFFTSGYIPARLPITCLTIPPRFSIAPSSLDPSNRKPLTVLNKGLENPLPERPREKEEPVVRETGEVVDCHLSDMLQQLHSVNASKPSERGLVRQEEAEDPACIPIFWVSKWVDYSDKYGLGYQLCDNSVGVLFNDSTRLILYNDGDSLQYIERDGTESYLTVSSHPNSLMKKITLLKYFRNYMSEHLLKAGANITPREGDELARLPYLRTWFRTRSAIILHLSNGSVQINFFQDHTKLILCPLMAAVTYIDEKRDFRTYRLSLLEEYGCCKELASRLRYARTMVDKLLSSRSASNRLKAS
Sequence of Cyclin-dependent kinase 1/cyclin B1 (Homo sapiens) (P06493 whole entry, looked up): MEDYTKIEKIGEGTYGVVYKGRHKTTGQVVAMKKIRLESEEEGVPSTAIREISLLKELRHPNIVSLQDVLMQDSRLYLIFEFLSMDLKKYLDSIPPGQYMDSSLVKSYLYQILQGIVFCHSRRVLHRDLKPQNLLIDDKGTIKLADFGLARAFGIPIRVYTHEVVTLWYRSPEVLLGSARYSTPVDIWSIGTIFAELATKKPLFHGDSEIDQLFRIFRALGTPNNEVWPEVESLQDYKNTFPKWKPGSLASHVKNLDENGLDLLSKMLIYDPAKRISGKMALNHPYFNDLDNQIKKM
Sequence of Cyclin-dependent kinase 1/cyclin B1 (Homo sapiens) (P14635 whole entry, looked up): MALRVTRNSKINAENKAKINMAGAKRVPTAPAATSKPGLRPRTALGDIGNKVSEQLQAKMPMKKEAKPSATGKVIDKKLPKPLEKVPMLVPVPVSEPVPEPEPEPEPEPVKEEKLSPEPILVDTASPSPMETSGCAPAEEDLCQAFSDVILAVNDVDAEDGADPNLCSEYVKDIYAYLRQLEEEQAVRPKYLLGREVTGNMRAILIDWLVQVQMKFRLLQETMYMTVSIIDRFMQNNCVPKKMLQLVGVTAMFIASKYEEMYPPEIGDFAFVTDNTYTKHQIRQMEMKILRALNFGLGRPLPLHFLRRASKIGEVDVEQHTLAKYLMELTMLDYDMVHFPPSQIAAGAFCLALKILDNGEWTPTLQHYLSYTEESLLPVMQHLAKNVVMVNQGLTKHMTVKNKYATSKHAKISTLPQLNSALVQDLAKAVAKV
Sequence of Glycogen synthase kinase-3 beta (Homo sapiens) (P49841 whole entry, looked up): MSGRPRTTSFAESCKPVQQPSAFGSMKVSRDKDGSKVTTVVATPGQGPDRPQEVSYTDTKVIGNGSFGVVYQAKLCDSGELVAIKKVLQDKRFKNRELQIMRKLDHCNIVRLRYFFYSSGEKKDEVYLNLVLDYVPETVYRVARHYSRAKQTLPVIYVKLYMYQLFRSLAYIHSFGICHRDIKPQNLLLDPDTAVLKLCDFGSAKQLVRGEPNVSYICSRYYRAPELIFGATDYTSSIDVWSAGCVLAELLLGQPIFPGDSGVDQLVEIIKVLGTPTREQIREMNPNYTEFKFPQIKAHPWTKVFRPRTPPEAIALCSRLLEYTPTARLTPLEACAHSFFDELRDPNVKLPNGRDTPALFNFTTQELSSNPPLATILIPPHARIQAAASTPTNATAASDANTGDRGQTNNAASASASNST

SMILES	Activity [1] [%]	Activity [2] [%]	Activity [3] [%]	Activity [4] [%]	Activity [5] [%]	Activity [6] [%]	IC50 [7] [nM]	Activity [8] [%]	Activity [9] [%]	Activity [10] [%]	Activity [11] [%]	Activity [12] [%]
COc1ccc(-c2nc3cc(-c4csc(C(=O)NCCC(C)C)c4)cnc3[nH]2)cc1	68	40	104	5	112	100	1750	23	82	83	54	111
COc1ccc(-c2nc3cc(-c4csc(C(=O)NCC(C)(C)C)c4)cnc3[nH]2)cc1	89	53	104	15	110	96	497	37	81	106	67	107
COc1ccc(-c2nc3cc(-c4csc(C(=O)NCC(C)C)c4)cnc3[nH]2)cc1	68	42	100	6	105	109	273	30	93	102	52	119

Reference: ChEMBL document CHEMBL3124838, “Discovery of 6-aryl-azabenzimidazoles that inhibit the TBK1/IKK-ε kinases” (Bioorg Med Chem Lett, 2014)
